Experimental data pooled from the literature.
Compare with care: the assays were run in different laboratories.
Target: MAP kinase-interacting serine/threonine-protein kinase 2 (MKNK2, Homo sapiens, UniProt Q9HBH9)

| SMILES | test | conditions | endpoint | value |
| --- | --- | --- | --- | --- |
| CN([C@@H]1CCc2c(CC(=O)O)c3ccccc3n2C1)S(=O)(=O)c1ccc(F)cc1 | cell-free assay, competition with immobilised ligand | 1 µM | remaining binding | 100% |
| CCN(CC)c1ccc(C2=NNC(=O)CC2C)cc1[N+](=O)[O-] (stereo not drawn) | enzyme activity, inhibitor | 10 µM | remaining activity | 25% |
| CC1=C(C#N)[C@@H](c2ccc3[nH]nc(C)c3c2)C(C#N)=C(c2ccc(Cl)cc2)N1 | cell-free assay, competition with immobilised ligand | 1 µM | remaining binding | 90.6% |
| COc1cc2c(N3CCN(C(=O)Nc4ccc(OC(C)C)cc4)CC3)ncnc2cc1OCCCN1CCCCC1 | cell-free assay | 0.5 µM | remaining signal | 99% |
| O=C(CSc1nc2nccnc2c(=O)n1CCc1ccccc1)Nc1nccs1 | enzyme activity, inhibitor | 10 µM | inhibition | -11% |
| Cc1cc(NC(=O)c2cccc3cc(-c4cccc5[nH]nc(N)c45)ccc23)ccc1F | enzyme activity, inhibitor | 0.1 µM | activity vs control | 111% |
| COc1ccc(COc2ccc(Cc3cnc(N)nc3N)cc2OC)cc1 | cell-free assay | 0.5 µM | remaining signal | 90.6% |
| COc1cc(/C=C/C(=O)CC(=O)/C=C/c2ccc(O)c(OC)c2)ccc1O | enzyme activity, inhibitor | 1 µM | activity vs control | 129% |
| CO[C@@H](C)c1c(Nc2ccc([C@@H](N(C)C(=O)C3CCS(=O)(=O)CC3)C(F)(F)F)cc2)cnc2cc(Cl)nn12 | cell-free assay, competition with immobilised ligand | 1 µM | remaining binding | 85% |
| O=C(Nc1cnn(-c2csc(C(=O)NC3COC3)c2)c1)Nc1ccccc1Cl | enzyme activity, inhibitor | 5 µM | remaining activity | 99.3% |
| Nc1nc(NC2CCCCC2)sc1C(=O)c1ccccc1 | enzyme activity, inhibitor | 10 µM | remaining activity | 94% |
| Cc1ccc(NC(=O)c2ccc(C)c(C(F)(F)F)c2)cc1C#Cc1nn(C2CCC(O)CC2)c2ncnc(N)c12 (stereo not drawn) | cell-free assay | 10 µM | remaining signal | 96% |
| FC(F)c1nc2ccccc2n1-c1nc(N2CCOCC2)nc(N2CCOCC2)n1 | enzyme activity, inhibitor | 10 µM | remaining activity | 101% |
| Cc1cnc(NC2CCOCC2)nc1-n1cnc(C(=O)NC(CN)c2cc(F)cc(Cl)c2)c1 (stereo not drawn) | enzyme activity, inhibitor, radiometric | 1 µM | remaining activity | 25% |
| COc1cc(-c2cn(C3CCc4ccccc4N(CC(F)(F)F)C3=O)nn2)ccc1-n1ccc(C)n1 (stereo not drawn) | cell-free assay, competition with immobilised ligand | 1 µM | remaining binding | 66% |
| FC(F)(F)Oc1cccc(-c2cnc3ccc(-c4ccncc4)nn23)c1 | enzyme activity, inhibitor, radiometric | 5 µM | activity vs control | 81% |
| C=CC(=O)Nc1cc(Nc2nccc(Nc3cc(Cl)c(F)cc3C(C)(C)O)n2)c(OC)cc1N1CC[C@@H](N(C)C)C1 | enzyme activity, inhibitor | 1 µM | inhibition | 67% |
| CCN(CC)CCNC(=O)c1c(C)[nH]c(/C=C2\C(=O)Nc3ccc(F)cc32)c1C | enzyme activity, inhibitor | 10 µM | inhibition | 6% |
| COc1cc(Nc2cnc(C#N)c(O[C@H](C)CN(C)C)n2)ncc1-c1cnn(C)c1 | enzyme activity, inhibitor, radiometric | 10 µM | remaining activity | 112% |
| NS(=O)(=O)c1cc(NC(=O)C2(c3ccccc3Cl)CC2)ccc1Oc1cccc(Cl)c1 | cell-free assay, competition with immobilised ligand | 1 µM | remaining binding | 100% |
| CNC(=O)c1cc(Oc2ccc(NC(=O)Nc3ccc(Cl)c(C(F)(F)F)c3)cc2)ccn1 | enzyme activity, inhibitor | 10 µM | inhibition | 90% |
